Compound activity from PubChem.
HCT116 PTEN-null = suppresses growth of cells with PTEN deletion | HCT116 PTEN-null viability, CellTiter-Glo, 60 h; active compounds read low | viability, % at 10 µM | 140,000 compounds, 1.2% hits | AID 827;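 active means viability at or below a set limit, 4 SD under the median of all tested compounds, cut at about 3.7% in these data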;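 further: PTEN knockout HCT116 line with beta catenin targeted HCT116 as companion control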
Fibroblast inh = blocks proliferation of human lung fibroblasts; viability, % at 10 µM; 85,000 compounds, 1.1% hits; LL 47 human lung fibroblast viability, ATP luminescence; active compounds read low;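 active means viability at or below 50% in the single dose screen; inactive means viability above 50%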;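 further: compound exposure lasted 72 h before the ATP readout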
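Material: human lung fibroblast line LL 47, low passage; Evaluation: viability percentage against median untreated-cell control; Buffer or medium: 15% FBS in IMEM; Incubation: 72 h compound exposure at 37 °C after overnight plating; Dosing: 0.1% DMSO in all compound wells; Measured by: CellTiter-Glo luminescence.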
bCat KO growth = beta-catenin-lacking colon tumor cell growth suppression; 140,000 compounds, 1.5% hits; viability, % at 10 µM; HCT116 beta-catenin knockout viability, CellTiter-Glo, 60 h; active compounds read low; AID 818;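 active means viability at or under a set limit, the compound median less 4 SD, cut at about 6% in these data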
H69AR growth 86K = blocks growth of human H69AR lung tumor cells | H69AR lung tumor viability, ATP luminescence, 72 h; active compounds read low | viability, % at 10 µM | 85,000 compounds, 6% hits;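 active means viability at or below 40%; inactive means viability above 40%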;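 further: multidrug resistant small cell line overexpressing MRP-1 efflux transporter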
HUVEC inhibit = blocks proliferation of human endothelial cells; HUVEC proliferation, CellTiter-Glo luminescence, 72 h; active compounds read low; viability, % at 10 µM (by protocol); 86,000 compounds, 1.1% hits;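 active means viability at or below 30%; inactive means viability above 30%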
Of the large screens only hits and unclear results are named; the others gave an inactive call. The full list was thinned out, with hits kept by preference.

CCN(CC)S(=O)(=O)c1cccc(C(=O)Nc2nc3cc4c(cc3s2)OCCO4)c1	H69AR growth 86K 22
COc1ccc(C)cc1NC(=O)c1cc2c(C)nc3ccccc3c2o1	none (no result: HCT116 PTEN-null, bCat KO growth)
COc1ccc2[nH]c(=O)c(CN(C)C(=O)c3ccncc3)cc2c1	none
CCN(CC)CCCNc1nc2cc(OC)c(OC)cc2c2nc(-c3ccccc3)nn12	HCT116 PTEN-null 0.8, Fibroblast inh 1.8, bCat KO growth 0.8, H69AR growth 86K 6.5, HUVEC inhibit 26.3
COc1ccc(CCNC(=O)CSc2nc3ccccc3o2)cc1	none
O=C(Nc1nc(-c2ccccn2)cs1)C1COc2ccccc2O1 (centres undefined)	Fibroblast inh 43.7
COCCN1C(=O)C(CC(=O)Nc2ccc(C(C)=O)cc2)SC1=Nc1ccccc1 (centres undefined)	none (no result: Fibroblast inh, H69AR growth 86K, HUVEC inhibit)
COc1cccc(NC(=O)c2cccc(OC)c2OC)c1	none
C1=C(CCNc2nnnn2-c2ccccc2)CCCC1	none
CN1C(=O)CSC1=NCC12CC3CC(CC(C3)C1)C2	none
Cc1cccc(-c2nc(CN3CCCC(C(=O)NC4CCCCCC4)C3)c(C)o2)c1 (centres undefined)	H69AR growth 86K 39.9
CCc1ccc(S(=O)(=O)/N=C2/C=C(Sc3ncn[nH]3)C(=O)c3ccccc32)cc1	HCT116 PTEN-null 3.4, bCat KO growth 2.5 (no result: Fibroblast inh, H69AR growth 86K, HUVEC inhibit)
O=C(/C=C/c1cccc2ccccc12)c1ccncc1	HCT116 PTEN-null 0.9, bCat KO growth 1.0 (no result: Fibroblast inh, H69AR growth 86K, HUVEC inhibit)
Cc1ccc(OCc2nnc(SCC(=O)c3cccs3)n2-c2ccccc2)cc1C	none
O=C1CN(C(=O)CSc2nc3ccccc3c(=O)n2Cc2ccc(F)cc2)c2ccccc2N1	none (no result: Fibroblast inh, H69AR growth 86K, HUVEC inhibit)
Cc1ccc(-c2csc3ncnc(NCCN4CCOCC4)c23)cc1	H69AR growth 86K 27
CN(C)S(=O)(=O)N1CCN(C(=O)c2cccc(Br)c2)CC1	none
COc1ccc2nc(NC(=O)c3cc(C)oc3C)sc2c1	none
CC1CC(C)CN(c2nc(NCc3ccco3)nc(N)c2[N+](=O)[O-])C1 (centres undefined)	none (no result: Fibroblast inh, H69AR growth 86K, HUVEC inhibit)
O=C1CCc2cc(S(=O)(=O)N3CCC(C(=O)NCCC4=CCCCC4)CC3)ccc2N1	none
CCOc1ccc(CCNC(=O)C2CCC(=O)N2C2CCCCC2)cc1OCC (centres undefined)	none
CC(C)(C)S(=O)(=O)c1cnc2c(-c3ccc(Cl)cc3)cnn2c1N	HCT116 PTEN-null 1.7, bCat KO growth 2.6 (no result: Fibroblast inh, H69AR growth 86K, HUVEC inhibit)
COc1cc(NC(=O)c2cc(-c3cccs3)on2)cc(OC)c1OC	H69AR growth 86K 23
c1ccc(C2=Nn3c(nnc3-c3cc(-c4ccccc4)n[nH]3)SC2)cc1	H69AR growth 86K 40
O=C(c1ccc2snnc2c1)N1CCCC1	none
C#CC[N+](C)(C)CCCCCCCCCCCC	HCT116 PTEN-null 1.7, bCat KO growth 1.4 (no result: Fibroblast inh, H69AR growth 86K, HUVEC inhibit)
CCOC(=O)c1cnc(SCc2nc(N)nc(Nc3ccccc3)n2)nc1N	H69AR growth 86K 32
CN1/C(=C\C(=O)Nc2cccnc2)c2ccccc2CC1(C)C	none
Cc1ccc(Cl)cc1N1CCN(C(=O)Cc2c(C(=O)O)[nH]c3ccccc23)CC1	none
COc1ccc(C2C(C(=O)Nc3cccnc3)=C(C)Nc3nc(-c4ccco4)nn32)cc1 (centres undefined)	none (no result: Fibroblast inh, H69AR growth 86K, HUVEC inhibit)
CCOC(=O)c1[nH]c(CSc2nnc(-c3ccc(OC)cc3)o2)c(C(=O)OCC)c1C	H69AR growth 86K 18
COc1ccc(C(=O)OCc2cc3cccc(C)c3[nH]c2=O)cc1	none
CCC(=O)NC(C)C(c1cccs1)N1CCOCC1 (centres undefined)	none (no result: HCT116 PTEN-null, bCat KO growth)
O=C(NCc1cccnc1)NC1(C(F)(F)F)Oc2ccccc2O1	H69AR growth 86K 28
CC1=C(C)CS(=O)N(S(=O)(=O)c2ccc(Cl)cc2)C1 (centres undefined)	Fibroblast inh 47
O=C(CCC1COc2ccccc2O1)Nc1ccc(Cl)cn1 (centres undefined)	HUVEC inhibit 15.1
COC(=O)CSc1nc(N)c2c3c(sc2n1)C(c1ccccc1)SC(c1ccccc1)C3 (centres undefined)	HCT116 PTEN-null 0.7, bCat KO growth 1.1 (no result: Fibroblast inh, H69AR growth 86K, HUVEC inhibit)
Cc1ccc2[nH]c3c(c2c1)CCc1cn[nH]c1-3	H69AR growth 86K 38.9
C=C(C)C1Cc2nc(N)nc(C)c2C1 (centres undefined)	none
O=c1c(Cl)c(Nc2cccc(Cl)c2)cnn1-c1nc2ccccc2s1	none (no result: Fibroblast inh, H69AR growth 86K, HUVEC inhibit)
CN(c1ccccc1C(=O)O)S(C)(=O)=O	none
Cc1cc(Nc2cccc(F)c2)nc(NCc2ccccc2)n1	HCT116 PTEN-null 1.4, bCat KO growth 2.9 (no result: Fibroblast inh, H69AR growth 86K, HUVEC inhibit)
COc1ccc(C(=O)NCCCN2CCOCC2)cc1OC	none
CCn1cc(C(=O)NCc2ccco2)c(=O)c2cc(S(=O)(=O)N3CC(C)CC(C)C3)ccc21 (centres undefined)	HUVEC inhibit 22
O=c1c2cc3c(cc2[nH]c(=S)n1Cc1ccco1)OCO3	none
CCOC(=O)c1c(NC(=O)COC(=O)c2nc(Cl)ccc2Cl)sc2c1CCC2	none (no result: Fibroblast inh, H69AR growth 86K, HUVEC inhibit)
COc1ccccc1C(=O)Nc1cc2ccccc2oc1=O	H69AR growth 86K 32
COc1ccc(-c2cc(-c3c(O)c(OC)c4occc4c3OC)[nH]n2)cc1OC	H69AR growth 86K 26
Cn1c(C(=O)N2CCCC2)cc2c(=O)n(C)c3ccccc3c21	none
CCCCNC(=O)CSc1nc2ccc(N3CCOCC3)cc2c(=O)n1CCc1ccccc1	H69AR growth 86K 8.9, HUVEC inhibit 26
O=C(NCc1ccccn1)c1ccc(Cn2cc(Br)cn2)o1	none
CCOC(=O)/C(=C\c1ccc(OC(F)F)cc1)C1=Nn2c(nnc2-c2ccc(Cl)cc2)SC1	HCT116 PTEN-null 2.1, bCat KO growth 1.4 (no result: Fibroblast inh, H69AR growth 86K, HUVEC inhibit)
Cc1cc(N(C(=O)c2ccco2)C(C(=O)NC2CCCCC2)c2ccccc2)ccc1-n1cnnn1 (centres undefined)	H69AR growth 86K 39
COc1ccc(NC(=O)C2CC(=O)N(C)C(=Nc3ccc4c(c3)OCO4)S2)cc1 (centres undefined)	H69AR growth 86K 30.0
COc1cccc(Cn2c(-c3nonc3N)nc3ccccc32)c1	H69AR growth 86K 24
COc1ccccc1N1CCN(C(c2cc3ccc(C)cc3[nH]c2=O)c2nnnn2C2CCCC2)CC1 (centres undefined)	bCat KO growth 3.0
CN(C)S(=O)(=O)c1cccc(C(=O)OCC(=O)c2ccc3c(c2)NC(=O)CO3)c1	none (no result: Fibroblast inh, H69AR growth 86K, HUVEC inhibit)
CCN(CC)c1ccc(NC(=O)c2cc(OC)cc(OC)c2)c(C)c1	H69AR growth 86K 24.7
CCOC(=O)Cc1csc(NC(NC(=O)CC)(C(F)(F)F)C(F)(F)F)n1	none
N#C/C(=C\c1cccc(Oc2ccc(C(F)(F)F)cc2[N+](=O)[O-])c1)c1nc2ccccc2[nH]1	none (no result: Fibroblast inh, H69AR growth 86K, HUVEC inhibit)
COc1ccc(NC(=O)CNS(=O)(=O)c2ccc(Cl)cc2)cc1OC	none (no result: Fibroblast inh, H69AR growth 86K, HUVEC inhibit)
NCCCC[C@@H]1NC(=O)c2cc([N+](=O)[O-])cc(F)c2NCCCC[C@@H](C(N)=O)NC(=O)[C@H](CCC(N)=O)NC1=O	none (no result: Fibroblast inh, H69AR growth 86K, HUVEC inhibit)
Cc1ccc(-c2[nH]ncc2/C=N/n2c(COc3ccccc3)nc3ccccc3c2=O)cc1	HCT116 PTEN-null 1.9, bCat KO growth 1.6 (no result: Fibroblast inh, H69AR growth 86K, HUVEC inhibit)
O=C1CN(C(=O)COc2cccc(F)c2)c2ccccc2N1	none (no result: Fibroblast inh, H69AR growth 86K, HUVEC inhibit)
